Screening results: PubChem, Johns Hopkins Ion Channel Center
MrgX1 agonist = agonists of human MrgX1 receptor, primary screen, HEK293 cells, Fluo-4 calcium flux; 310,000 compounds, 0.44% hits; Fluo-4 calcium fluorescence, agonist mode; stronger effect = higher value; Mas-related G-protein coupled receptor member X1 (Homo sapiens), Q96LB2; B-score at 10 µM;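 active = calcium response B-score plate-corrected fluorescence ratio at least 3 library SD, with starting fluorescence B-score inside 5 SD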
Target sequence (Q96LB2 whole entry, looked up): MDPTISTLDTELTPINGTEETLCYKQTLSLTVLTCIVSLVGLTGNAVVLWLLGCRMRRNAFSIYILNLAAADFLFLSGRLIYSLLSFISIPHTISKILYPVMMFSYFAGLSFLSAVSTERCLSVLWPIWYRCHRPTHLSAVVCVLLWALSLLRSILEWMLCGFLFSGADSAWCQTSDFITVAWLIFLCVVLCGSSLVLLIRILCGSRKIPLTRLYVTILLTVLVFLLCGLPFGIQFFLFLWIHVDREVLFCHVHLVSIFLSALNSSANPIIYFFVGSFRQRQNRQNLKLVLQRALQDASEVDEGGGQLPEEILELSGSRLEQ
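Material: HEK293 cells stably expressing human MrgX1 receptor | Quantity: 15,000 cells per well | Times: Cells plated overnight, dye loaded 0.5 h 37 °C, 0.5 h room temperature | Measured by: Kinetic Fluo-4 NW fluorescence of intracellular calcium | Control set: Positive and negative controls per plate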
MrgX1 allo act = positive allosteric modulators of MrgX1, primary screen, HEK293 cells, Fluo-4 calcium flux; Mas-related G-protein coupled receptor member X1 (Homo sapiens), Q96LB2; FDSS; stronger effect = higher value; B-score at 10 µM; 310,000 compounds, 0.63% hits;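 active = plate-corrected calcium response at least 3 library SD above typical, normal starting fluorescence, not activating the receptor alone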;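 also: compound read alongside a low EC10 to EC30 dose of BAM8-22 agonist; peak minus trough fluorescence over baseline measured at the second addition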
RGS4 pot = RGS4 potentiators or activators, primary screen, cell-based, HEK293 M3R inducible RGS4, calcium flux. carbachol calcium flux Fluo4; stronger effect = lower value. B-score at 10 µM. 310,000 compounds, 0.92% hits;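 active = B-score of the integrated calcium signal more than 4 SD below the library mean, with starting fluorescence not abnormally high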;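 also: negative B-score means reduced calcium response which marks RGS4 activation or potentiation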
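Reagent: ECmax carbachol challenge; Test system: M3R-expressing HEK293 line, RGS4 induced by doxycycline; Schedule: overnight RGS4 induction, 30 min dye load 37 °C, 20 min compound RT; Detection: calcium dye Fluo4 fluorescence; Read-out: Agonist-evoked peak-minus-minimum fluorescence over baseline, integrated ratio, B score.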
RGS4 block = RGS4 inhibitors, primary screen, cell-based, HEK293 M3R inducible RGS4, calcium flux. B-score at 10 µM. Regulator of G-protein signaling 4 (Homo sapiens), P49798. AID 463165, 2010. Fluo-4 calcium flux; stronger effect = higher value; triggered by carbachol at its EC20. 310,000 compounds, 0.45% hits;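 active = B-score, a plate-corrected calcium signal, over three deviations above library mean, with baseline fluorescence within five deviations of library mean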;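 also: RGS4 expression induced by doxycycline in cells with stable M3 receptor; B-score is computed from the integrated fluorescence ratio over baseline after carbachol; higher B-score means a larger calcium signal and so more RGS4 inhibition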
Target sequence (P49798 whole entry, looked up): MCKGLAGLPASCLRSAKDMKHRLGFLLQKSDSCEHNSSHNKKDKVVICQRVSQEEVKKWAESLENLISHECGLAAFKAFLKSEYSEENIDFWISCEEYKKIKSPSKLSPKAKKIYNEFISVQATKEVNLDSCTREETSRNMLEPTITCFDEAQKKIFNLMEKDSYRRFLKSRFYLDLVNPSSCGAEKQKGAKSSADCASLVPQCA
MrgX1 antagonist = antagonists of human MrgX1 receptor, primary screen, HEK293 cells, Fluo-4 calcium flux; BAM8-22 antagonism; stronger effect = lower value; 310,000 compounds, 1.3% hits; B-score at 10 µM; Mas-related G-protein coupled receptor member X1 (Homo sapiens), Q96LB2;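 active = calcium-response B-score plate-corrected more than 3 library SD below zero, starting fluorescence within 5 deviations, no agonist response on first addition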;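 also: peak minus trough fluorescence over baseline after final BAM8-22 challenge near maximal dose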
RGS4 inh valid = enhanced carbachol calcium response, M3R/RGS4 cells, RGS4 inhibitor project, cell-based, validation screen, HEK293 M3R/RGS4, calcium flux. shares compounds with RGS4 block. carbachol calcium Fluo-4 fluorescence; carbachol added at its EC20; 0 = buffer wells, 100 = carbachol control. calcium response, % at 10 µM. 1,700 compounds, 65% hits;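 active = duplicate-averaged calcium response above the buffer-only control mean plus 5 SD of those controls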;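 also: integrated fluorescence ratio F max minus min over baseline F0; higher response in RGS4-induced cells means RGS4 inhibition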
M3R Ca ctr = carbachol calcium response in non-induced M3R cells, confirmation, counter-screen for RGS4 inhibitor project, cell-based, HEK293 M3R; shares compounds with RGS4 block; carbachol calcium Fluo-4; submaximal (EC20) carbachol stimulus; buffer wells 0%, carbachol control wells 100%; activity (percent), % at 10 µM; 1,900 compounds, 20% hits; AID 493000, 2010; call rule not given here;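 also: RGS4 induction absent so cells express M3R without RGS4; higher means more calcium signal and flags a non-specific hit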
RGS4 inh ctr2 = signal in non-induced cells without carbachol, RGS4 inhibitor counter-screen; HEK293 M3R/RGS4 non-induced, Fluo-4 calcium, no carbachol; normalised: buffer wells 0%, carbachol wells 100%; 1,900 compounds, 22% hits; calcium response (agonist-mode artifact), % at 10 µM; AID 493001; shares compounds with RGS4 block;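 active = duplicate-averaged calcium rise in uninduced cells above buffer wells' mean plus 5 SD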
Large screens that a line does not name were inactive (follow-up assays come after a bar, where shown). Compounds with a hit are over-represented: about 3.5% of the library has one in this group of screens.

CCCCC1=CC2=C(c3ccco3)C(=O)C(C)(OC(=O)c3ccc(OC)cc3)C(=O)C2=CN1CC1CC1 (configuration not stated)	none | RGS4 inh valid inactive | M3R Ca ctr inactive | RGS4 inh ctr2 inactive
NC(=O)C1=NOC(CNc2ncc(C(F)(F)F)cc2Cl)C1 (configuration not stated)	none | RGS4 inh valid inactive | M3R Ca ctr inactive | RGS4 inh ctr2 inactive
CC1Cc2ccccc2N1Cc1nc2scc(-c3cccs3)c2c(=O)[nH]1 (configuration not stated)	RGS4 block 9.3 | RGS4 inh valid inactive | M3R Ca ctr inactive | RGS4 inh ctr2 inactive
O=C1NN(c2cccc(Br)c2)C(=O)/C1=C\c1ccc(O)cc1	none | M3R Ca ctr 31% | RGS4 inh ctr2 inactive
O=C(CCc1ccccc1)Nc1ccc2c(c1)C(=O)OC2	none
CCOC(=O)/C=C/C(=O)Nc1ccc(S(=O)(=O)Nc2nccs2)cc1	RGS4 block 5 | RGS4 inh valid 23% | M3R Ca ctr inactive | RGS4 inh ctr2 inactive
CC(C)c1ccc(/C=C2\CC/C(=C\C=N\N(C)C)C2=O)cc1	none
CCNS(=O)(=O)c1cccc(C(=O)c2c(C)cc3ccccn23)c1	none
CN(C)CCN(C(=O)C1CCN(S(=O)(=O)c2cccs2)CC1)c1nc2c(F)cccc2s1	none
N#CC1=C2N=C(N)c3ccccc3N2C2=C(C(=O)CCC2)C1c1ccc(Cl)cc1 (configuration not stated)	RGS4 block 7.5 | RGS4 inh valid 20% | M3R Ca ctr 28% | RGS4 inh ctr2 24%
O=S1(=O)CCC(N=Cc2ccc(-c3ccc(Cl)cc3)o2)C1 (configuration not stated)	RGS4 block 5.7 | RGS4 inh valid 7.5% | M3R Ca ctr inactive | RGS4 inh ctr2 inactive
CCOC(=O)NN1C(=O)c2ccccc2NC1c1ccc(OC)c(OC)c1 (configuration not stated)	none
COc1ccc(NC(=O)/C(Cl)=C(/Cl)S(=O)(=O)Cc2ccccc2)cn1	RGS4 block 18 (no result: MrgX1 agonist, MrgX1 allo act, MrgX1 antagonist) | RGS4 inh valid 69% | M3R Ca ctr 48% | RGS4 inh ctr2 15%
COc1cc2c(cc1OC)-c1cc(Nc3ccc(F)cc3)nc(=O)n1CC2	none | RGS4 inh valid inactive | M3R Ca ctr inactive | RGS4 inh ctr2 inactive
CCCn1c(C(C)Nc2nc(-c3ccc(Cl)c([N+](=O)[O-])c3)cs2)nc2ccccc21 (configuration not stated)	RGS4 block 8 | RGS4 inh valid 16% | M3R Ca ctr inactive | RGS4 inh ctr2 inactive
COc1cccc(CN2CCCN(S(=O)(=O)c3ccc(Br)cc3)CC2)c1	none
COc1ccc(CN2CCC(Oc3ccc(C(=O)N4CCCC4)cc3)CC2)c(F)c1	none
Cc1ccc(S(=O)(=O)NCC(=O)NCCc2c[nH]c3ccccc23)cc1C	none
Cc1ccc(S(=O)(=O)N2CCC(C(=O)Nc3nnc(C)s3)CC2)cc1	none
CCn1c2ccccc2c2cc(NC(=O)CSc3nnc(-c4ccc(OC)c(OC)c4)n3N)ccc21	none | RGS4 inh valid inactive | M3R Ca ctr inactive | RGS4 inh ctr2 inactive
O=C1ON=C(c2ccccc2)/C1=C/c1ccccc1	none | RGS4 inh valid inactive | M3R Ca ctr inactive | RGS4 inh ctr2 inactive
CC1CCC2C(=O)N(c3ccc(C(=O)Oc4cccc5cccnc45)cc3)C(=O)C2C1 (configuration not stated)	RGS4 block 5.2 | RGS4 inh valid 25% | M3R Ca ctr inactive | RGS4 inh ctr2 inactive
